Test results as given in ChEMBL document CHEMBL1156763, “1,8-Naphthyridines VIII. Novel 5-aminoimidazo[1,2-a] [1,8]naphthyridine-6-carboxamide and 5-amino[1,2,4]triazolo[4,3-a] [1,8]naphthyridine-6-carboxamide derivatives showing potent analgesic or anti-inflammatory activity, respectively, and completely devoid of acute gastrolesivity” (Eur J Med Chem, 2010).

Key:
Rattus norvegicus [1] = assay: Antiinflammatory activity against carrageenan-induced paw edema in Wistar rat assessed as inhibition of hind paw edema at 25 mg/kg, po administered 1 hr prior to carrageenan challenge measured after 3 hrs relative to control; format: functional
How it was run: (§1)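 Wistar rats of either sex (250–300 g), fasted overnight, gavaged with compound in 0.5% methylcellulose. 1 h later, 0.1 mL 1% carrageenan injected subcutaneously into the plantar hind paw. Paw volume read by plethysmometer right after injection and 3 h later. Control edema set as 100, % inhibition from swelling difference. Groups of 8–10; Student's t-test.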

Rattus norvegicus [2] = assay: Antiinflammatory activity against carrageenan-induced paw edema in Wistar rat assessed as inhibition of hind paw edema at 50 mg/kg, po administered 1 hr prior to carrageenan challenge measured after 3 hrs relative to control; format: functional; how it was run: as §1
Rattus norvegicus [3] = assay: Antiinflammatory activity against carrageenan-induced paw edema in Wistar rat assessed as inhibition of hind paw edema at 6.25 mg/kg, po administered 1 hr prior to carrageenan challenge measured after 3 hrs relative to control; format: functional; how it was run: as §1
Rattus norvegicus [4] = assay: Antiinflammatory activity against carrageenan-induced paw edema in Wistar rat assessed as inhibition of hind paw edema at 12.5 mg/kg, po administered 1 hr prior to carrageenan challenge measured after 3 hrs relative to control; format: functional; how it was run: as §1
Rattus norvegicus [5] = assay: Acute gastrolesivity in Wistar rat assessed as appearance of gastric damage at 200 mg/kg, po after 5 hrs; format: toxicity, organism-based, Stomach; design: dose 200 mg/kg, route oral; conditions: in vivo
How it was run: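 Wistar rats (250–300 g), either sex, fasted overnight; compound suspended in 0.5% methylcellulose, single oral gavage at 200 mg kg^-1 (1 mL 100 g^-1). Stomachs excised 5 h later, fixed in 2% formalin, opened along greater curvature, examined by stereomicroscope by blinded observer. Reported as number of animals with gastric damage over treated animals (eight per group).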

Rattus norvegicus [6] = assay: Antiinflammatory activity against carrageenan-induced paw edema in Wistar rat assessed as inhibition of hind paw edema at 100 mg/kg, po administered 1 hr prior to carrageenan challenge measured after 3 hrs relative to control; format: functional; how it was run: as §1
Mus musculus [7] = assay: Analgesic activity in Swiss mouse assessed as inhibition of acetic acid-induced writhing response at 50 mg/kg, po administered 1 hr before acetic acid challenge measured for 30 mins relative to control; format: functional
How it was run: (§2)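 Mice of either sex (25–35 g), fasted overnight, dosed by oral gavage with test agent suspended in 0.5% methylcellulose; controls got vehicle alone. Each hind-limb full extension counted as a writhe over 30 min after the noxious agent. % inhibition from treated vs control writhing; groups of 8–10; Student's t-test. Dosing starts at 100 mg/kg, then halved stepwise.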

Mus musculus [8] = assay: Sedative activity in Swiss mouse assessed as inhibition of spontaneous locomotor activity at 100 mg/kg, po dose measured for every 5 mins up to 90 mins; format: organism-based; design: dose 100 mg/kg, route oral
How it was run: (§3)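 Overnight-fasted mice given compound (0.5% methylcellulose) or vehicle by oral gavage, then housed singly in an activity cage. Locomotion auto-recorded in 5-min intervals for 90 min; pulses of the final 30 min scored. % inhibition versus controls; runs between 9.00 and 13.00; groups of 8–10; Student's t-test.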

Mus musculus [9] = assay: Analgesic activity in Swiss mouse assessed as inhibition of acetic acid-induced writhing response at 100 mg/kg, po administered 1 hr before acetic acid challenge measured for 30 mins relative to control; format: functional; how it was run: as §2
Mus musculus [10] = assay: Sedative activity in Swiss mouse assessed as inhibition of spontaneous locomotor activity at 50 mg/kg, po dose measured for every 5 mins up to 90 mins; format: organism-based; design: dose 50 mg/kg, route oral; how it was run: as §3
Mus musculus [11] = assay: Analgesic activity in Swiss mouse assessed as inhibition of acetic acid-induced writhing response at 25 mg/kg, po administered 1 hr before acetic acid challenge measured for 30 mins relative to control; format: functional; how it was run: as §2
Mus musculus [12] = assay: Analgesic activity in Swiss mouse assessed as inhibition of acetic acid-induced writhing response at 12.5 mg/kg, po administered 1 hr before acetic acid challenge measured for 30 mins relative to control; format: functional; how it was run: as §2
Mus musculus [13] = assay: Analgesic activity in Swiss mouse assessed as inhibition of acetic acid-induced writhing response at 6.25 mg/kg, po administered 1 hr before acetic acid challenge measured for 30 mins relative to control; format: functional; how it was run: as §2

Molecule `C=CCNc1c(C(=O)N(CC)CC)c2nnc(C(C)C)n2c2ncccc12` has an inhibition in vivo at 25 mg/kg (Rattus norvegicus [1]) of 52%, an inhibition in vivo at 50 mg/kg (Rattus norvegicus [2]) of 49% and an inhibition in vivo at 6.25 mg/kg (Rattus norvegicus [3]) of 25%. For the same molecule, the inhibition in vivo at 12.5 mg/kg (Rattus norvegicus [4]) was 32%, the Activity (Rattus norvegicus [5]) was “Non-toxic” and the inhibition in vivo at 100 mg/kg (Rattus norvegicus [6]) was 60%. For the same molecule, the inhibition in vivo at 50 mg/kg (Mus musculus [7]) was 28%, the inhibition at 100 mg/kg (Mus musculus [8]) was 64% and the inhibition in vivo at 100 mg/kg (Mus musculus [9]) was 79%.

`CCN(CC)C(=O)c1c(NCC(C)C)c2cccnc2n2c(C)cnc12` gave an inhibition in vivo at 100 mg/kg (Rattus norvegicus [6]) of 0% and an inhibition in vivo at 100 mg/kg (Mus musculus [9]) of 0%.

With `CCN(CC)C(=O)c1c(NC(C)C)c2cccnc2n2c(C(C)C)nnc12` the inhibition at 50 mg/kg (Mus musculus [10]) was 64%, the inhibition in vivo at 25 mg/kg (Rattus norvegicus [1]) was 75% and the inhibition in vivo at 50 mg/kg (Rattus norvegicus [2]) was 75%. For the same molecule, the inhibition in vivo at 25 mg/kg (Mus musculus [11]) was 33%, the inhibition in vivo at 12.5 mg/kg (Rattus norvegicus [4]) was 68% and the Activity (Rattus norvegicus [5]) was “Non-toxic”. The inhibition in vivo at 100 mg/kg (Rattus norvegicus [6]) was 81%, the inhibition in vivo at 50 mg/kg (Mus musculus [7]) was 54% and the inhibition in vivo at 100 mg/kg (Mus musculus [9]) was 83%. For the same molecule, the inhibition in vivo at 12.5 mg/kg (Mus musculus [12]) was 0%.

Work on `CCC(CC)Nc1c(C(=O)N(CC)CC)c2nnc(C(C)C)n2c2ncccc12` yielded an inhibition at 50 mg/kg (Mus musculus [10]) of 84%, an inhibition in vivo at 25 mg/kg (Rattus norvegicus [1]) of 47% and an inhibition in vivo at 6.25 mg/kg (Mus musculus [13]) of 36%. For the same molecule, the inhibition in vivo at 50 mg/kg (Rattus norvegicus [2]) was 47%, the inhibition in vivo at 6.25 mg/kg (Rattus norvegicus [3]) was 11% and the inhibition in vivo at 25 mg/kg (Mus musculus [11]) was 58%. The inhibition in vivo at 12.5 mg/kg (Rattus norvegicus [4]) was 45%, the Activity (Rattus norvegicus [5]) was “Non-toxic” and the inhibition in vivo at 100 mg/kg (Rattus norvegicus [6]) was 50%. It also gave an inhibition in vivo at 50 mg/kg (Mus musculus [7]) of 75%, an inhibition in vivo at 100 mg/kg (Mus musculus [9]) of 91% and an inhibition in vivo at 12.5 mg/kg (Mus musculus [12]) of 49%.

In the case of `CCN(CC)C(=O)c1c(N2CCN(Cc3ccccc3)CC2)c2cccnc2n2ccnc12`, the inhibition in vivo at 50 mg/kg (Rattus norvegicus [2]) is reported as 10%, the Activity (Rattus norvegicus [5]) is reported as “Non-toxic” and the inhibition in vivo at 100 mg/kg (Rattus norvegicus [6]) is reported as 26%. The inhibition in vivo at 50 mg/kg (Mus musculus [7]) was 0%, the inhibition at 100 mg/kg (Mus musculus [8]) was 42% and the inhibition in vivo at 100 mg/kg (Mus musculus [9]) was 46%.

`CCN(CC)C(=O)c1c(N2CCN(Cc3ccccc3)CC2)c2cccnc2n2c(C)cnc12` was tested, and the inhibition in vivo at 100 mg/kg (Rattus norvegicus [6]) was 0% and the inhibition in vivo at 100 mg/kg (Mus musculus [9]) was 17%.

`CCc1nnc2c(C(=O)N(CC)CC)c(N(C)CC(C)C)c3cccnc3n12` gave an inhibition in vivo at 25 mg/kg (Rattus norvegicus [1]) of 28%, an inhibition in vivo at 50 mg/kg (Rattus norvegicus [2]) of 42% and an inhibition in vivo at 12.5 mg/kg (Rattus norvegicus [4]) of 8%. The Activity (Rattus norvegicus [5]) was “Non-toxic”, the inhibition in vivo at 100 mg/kg (Rattus norvegicus [6]) was 39% and the inhibition in vivo at 50 mg/kg (Mus musculus [7]) was 26%. The inhibition at 100 mg/kg (Mus musculus [8]) was 60% and the inhibition in vivo at 100 mg/kg (Mus musculus [9]) was 92%.

`CCN(CC)C(=O)c1c(N2CCN(C)CC2)c2cccnc2n2c(N(C)C)cnc12` was tested, and the inhibition at 50 mg/kg (Mus musculus [10]) was 30%, the Activity (Rattus norvegicus [5]) was “Non-toxic” and the inhibition in vivo at 100 mg/kg (Rattus norvegicus [6]) was 0%. It also gave an inhibition in vivo at 50 mg/kg (Mus musculus [7]) of 16%, an inhibition at 100 mg/kg (Mus musculus [8]) of 44% and an inhibition in vivo at 100 mg/kg (Mus musculus [9]) of 83%.

With `CC(C)CNc1c(C(=O)N2CCN(C)CC2)c2nnc(C(C)C)n2c2ncccc12` the Activity (Rattus norvegicus [5]) was “Non-toxic”, the inhibition in vivo at 100 mg/kg (Rattus norvegicus [6]) was 0% and the inhibition in vivo at 50 mg/kg (Mus musculus [7]) was 29%. The inhibition at 100 mg/kg (Mus musculus [8]) was 0% and the inhibition in vivo at 100 mg/kg (Mus musculus [9]) was 48%.

Molecule `CCNc1c(C(=O)N(CC)CC)c2nccn2c2ncccc12` has an inhibition in vivo at 25 mg/kg (Rattus norvegicus [1]) of 25%, an inhibition in vivo at 50 mg/kg (Rattus norvegicus [2]) of 26% and an inhibition in vivo at 12.5 mg/kg (Rattus norvegicus [4]) of 0%. The Activity (Rattus norvegicus [5]) was “Non-toxic”, the inhibition in vivo at 100 mg/kg (Rattus norvegicus [6]) was 29% and the inhibition in vivo at 50 mg/kg (Mus musculus [7]) was 2%. It also gave an inhibition at 100 mg/kg (Mus musculus [8]) of 89% and an inhibition in vivo at 100 mg/kg (Mus musculus [9]) of 60%.

`CCN(CC)C(=O)c1c(NCC(C)C)c2cccnc2n2c(C(C)C)nnc12` showed an inhibition in vivo at 25 mg/kg (Rattus norvegicus [1]) of 61%, an inhibition in vivo at 50 mg/kg (Rattus norvegicus [2]) of 66% and an inhibition in vivo at 6.25 mg/kg (Rattus norvegicus [3]) of 27%. For the same molecule, the inhibition in vivo at 12.5 mg/kg (Rattus norvegicus [4]) was 50%, the Activity (Rattus norvegicus [5]) was “Non-toxic” and the inhibition in vivo at 100 mg/kg (Rattus norvegicus [6]) was 70%. For the same molecule, the inhibition in vivo at 50 mg/kg (Mus musculus [7]) was 33% and the inhibition in vivo at 100 mg/kg (Mus musculus [9]) was 100%.

For `CCOC(=O)c1cn2c(n1)c(C(=O)N(CC)CC)c(N1CCN(C)CC1)c1cccnc12`, the Activity (Rattus norvegicus [5]) was “Non-toxic”, the inhibition in vivo at 100 mg/kg (Rattus norvegicus [6]) was 0% and the inhibition in vivo at 50 mg/kg (Mus musculus [7]) was 2%. The inhibition at 100 mg/kg (Mus musculus [8]) was 0% and the inhibition in vivo at 100 mg/kg (Mus musculus [9]) was 75%.
